How the values were obtained:
[1] = test system: primary cultured astrocytes; experiment: Binding of FITC-labeled peptides to cultured astrocytes; type: cell-based, C57BL/6 mice; details: FITC-labeled peptide 1 μg/mL, 24 hr, GFAP immunostaining
In short: (§1)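 Cells were exposed to FITC-labelled peptide at 1 μg/mL in culture medium for 24 hr, fixed in 4% PFA and immunostained for MAP2 (NSC-34, maintained in DMEM/F12 with 10% FCS), GFAP (primary astrocytes) or Iba1 (primary microglia). Primary cultures came from C57BL/6 pups 1–2 days postpartum. FITC-positive marker cells were counted by confocal microscopy in six independent wells and averaged as a percentage; experiments were run in triplicate.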

[2] = test system: CD206 (M2)-positive primary microglia; experiment: CD206 immunocytochemistry of peptide-labeled microglia; type: cell-based, C57BL/6 mice; details: FITC-labeled peptide 1 μg/mL, 24 hr; n = 6 wells
In short: (§2)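 Primary C57BL/6 microglia were isolated from 14-day mixed glial culture and incubated 24 hr with FITC-peptide at 1 μg/mL. They were then fixed in 4% PFA and immunostained for CD86 (M1) or CD206 (M2) with Alexa Fluor 555 secondaries. Marker-positive cells were counted by confocal microscopy as a percentage of FITC-positive microglia across six independent wells, with >1,000 cells in total and triplicate experiments.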

[3] = test system: primary cultured microglia; experiment: Binding of FITC-labeled peptides to cultured microglia; type: cell-based, C57BL/6 mice; details: FITC-labeled peptide 1 μg/mL, 24 hr; for FITC labeling of primary cultured microglia (in words): Iba1 immunostaining; for percentage of FITC-positive microglia in all Iba1-positive cells: n = 6 wells
In short: as §1

NSC-34 cells (neuron) = experiment: Binding of FITC-labeled peptides to neuronal cells; type: cell-based; details: FITC-labeled peptide 1 μg/mL, 24 hr, MAP2 immunostaining
In short: as §1

[4] = test system: CD86 (M1)-positive primary microglia; experiment: CD86 immunocytochemistry of peptide-labeled microglia; type: cell-based, C57BL/6 mice; details: FITC-labeled peptide 1 μg/mL, 24 hr; n = 6 wells
In short: as §2

KT-5 cells (astrocytes) = experiment: Phage display panning; type: binding; details: 48 of the 58 phage plaques, astrocytes (KT-5)
In short: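 A CX7C M13 library in Tris-buffered saline (pH 7.5) was given via tail vein to C57BL/6 mice. After 5 min, blood was removed transcardially, and spinal cords were homogenised in DMEM with protease inhibitor. Phage were titrated as plaques in E. coli ER2738, amplified and re-injected for three rounds. Three 5-min in vitro panning cycles on KT-5 cells followed, and pIII inserts of 50–58 phages were sequenced.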

[5] = test system: spinal cord astrocytes (GFAP) and microglia (Iba1); type: in vivo, C57BL/6 mice; details: 3 μg FITC-labeled peptide, intrathecal, 3 hr; MG1 compared with MG2

Row | FITC labeling of primary cultured astrocytes (in words) [1] | Substance | percentage of CD206-positive cells in the microglia labeled with the peptide [2] [%] | FITC labeling of primary cultured microglia (in words) [3] | percentage of FITC-positive microglia in all Iba1-positive cells [3] | FITC labeling of NSC-34 cells (in words) (NSC-34 cells (neuron)) | percentage of CD86-positive cells in the microglia labeled with the peptide [4] [%] | frequency of phage plaques (KT-5 cells (astrocytes)) [%] | accumulation of peptide in the spinal cord tissues [5]
1 | not in the NSC-34 cells or astrocytes | C-NTGSPYE-C [MG2] | 47 | observed only in the primary cultured microglia | approximately 40% | not in the NSC-34 cells or astrocytes | 27 |  | 
2 | only observed in astrocytes | C-LNSSQPS-C [AS1] |  | not with MAP2 staining in neurons or Iba1 staining in microglia |  | not with MAP2 staining in neurons or Iba1 staining in microglia |  | 83 | 
3 | not observed | C-HHSSSAR-C [MG1] | 26 | mainly present in Iba1-positive microglia | approximately 60% | not observed | 40 |  | greater accumulation of MG1 peptides than of MG2 peptides

Reference: paper PMC5992689 (Molecular Therapy. Nucleic Acids, 2018)
